Assay outcomes as filed in PubChem BioAssay.
Only some compounds are listed: those with a hit (about 1.8% of all), similar ones and a draw of the others.
EBNA-1 inh: EBNA-1 DNA-binding inhibitors, primary screen, biochemical, fluorescence polarization; inhibition, % at 14.8 µM; 0.34% of 300,000 active; AID 1950, 2009; in the data active = inhibition above about 28%
procasp7 counter: procaspase-7 activators, primary screen, counter-screen for procaspase-3 activator project, biochemical, absorbance, HTS, human. Caspase-7 (Homo sapiens), P55210. recombinant procaspase-7, Ac-DEVD-pNA absorbance 405 nm; D23A/D198A/D206A triple mutant, cannot self-cleave; scale: DMSO 0, 5 µM enzyme 100. activation, % at 8.5 µM. 0.093% of 330,000 active. AID 463210, 2010;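 active = percent activation above the screen-wide mean plus 3 SD, cut at about 25% in these data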
Target sequence (P55210 whole entry D23A/D198A/D206A): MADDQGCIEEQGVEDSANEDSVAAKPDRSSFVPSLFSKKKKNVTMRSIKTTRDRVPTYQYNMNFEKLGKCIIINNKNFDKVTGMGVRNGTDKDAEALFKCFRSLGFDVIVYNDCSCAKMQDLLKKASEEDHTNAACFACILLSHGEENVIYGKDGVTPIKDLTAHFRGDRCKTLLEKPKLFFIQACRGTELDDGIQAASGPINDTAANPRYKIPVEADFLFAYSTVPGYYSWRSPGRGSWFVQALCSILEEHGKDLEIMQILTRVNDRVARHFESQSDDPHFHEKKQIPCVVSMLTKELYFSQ
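Test system: Procaspase-7 triple mutant (PC-7 D3A). Also added: Ac-DEVD-pNA substrate, 400 µM as added. Schedule: 1 h enzyme–compound preincubation and 2 h substrate reaction, both 25 °C. Signal: p-Nitroaniline absorbance at 405 nm, read at 0 and 120 min. Control set: low DMSO alone, high DMSO plus 5 µM PC-7.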
GSTO1 inh: inhibitors of recombinant GSTO1, primary screen, counter-screen for RBBP9 inhibitor project, biochemical, fluorescence polarization. Glutathione S-transferase omega-1 (Homo sapiens), P78417. activity-based probe fluorescence polarization. inhibition, % at 5.96 µM. 1.1% of 300,000 active. AID 1974, 2009;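 active = inhibition above the campaign mean inhibition plus 3 SD, cut at about 35% in these data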;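 note: 0% = GSTO1-1 with DMSO and 100% = wells lacking GSTO1-1 enzyme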
Target sequence (P78417 whole entry, looked up): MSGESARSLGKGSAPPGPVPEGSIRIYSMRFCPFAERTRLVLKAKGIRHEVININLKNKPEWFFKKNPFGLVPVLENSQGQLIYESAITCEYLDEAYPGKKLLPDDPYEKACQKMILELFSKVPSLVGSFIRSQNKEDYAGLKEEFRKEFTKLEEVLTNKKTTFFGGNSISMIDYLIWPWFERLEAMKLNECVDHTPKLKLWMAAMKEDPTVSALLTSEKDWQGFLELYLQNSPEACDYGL
ZTA DNA inh: blocks Epstein-Barr virus ZTA, an EBNA-1 counter-screen | P03206 | ZTA-DNA binding, fluorescence polarization | inhibition, % at 11 µM | 0.15% of 320,000 active; in the data active = inhibition above about 33%
proCasp3 act: activators of human procaspase-3 D3A mutant, primary screen, biochemical, absorbance, PC-3 D3A mutant, single concentration; Caspase-3 (Homo sapiens), P42574; recombinant procaspase-3 D3A, Ac-DEVD-pNA absorbance 405 nm; activation, % at 8.5 µM; 0.11% of 330,000 active; AID 463141, 2010;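 active = activation above the mean of all tested compounds plus 3 SD, cut at about 21% in these data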;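 note: 0% = DMSO alone and 100% = DMSO wells spiked with extra 5 µM PC-3 D3A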
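Assay system: Autoprocessing-dead procaspase-3 D3A mutant enzyme; also added: Ac-DEVD-pNA; doses: one concentration, 8.5 µM nominal, 0.8% DMSO; times: 1 h compound preincubation, 2 h substrate hydrolysis at 25 °C; technique: 405 nm absorbance of p-nitroaniline, reads at 0 and 120 min; measure: % activation between DMSO and enzyme-spiked controls; repeats: single replicate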
Apaf1 inhib: inhibitors of human Apaf-1 apoptosome, primary screen, biochemical, DEVD-Rh110 fluorescence, uHTS. reconstituted apoptosome caspase-3 activity. inhibition, % at 20 µM. 0.71% of 330,000 active. AID 489030, 2010; active = inhibition of at least 40% at 20 µM;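 note: plate controls were DMSO wells for no effect and DEVD-CHO caspase inhibitor wells for full effect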
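Material: reconstituted apoptosome with Apaf-1, cytochrome c, caspase-9, procaspase-3, dATP; medium: pH 7.5 Hepes buffer with CHAPS, BSA, DTT; also added: cytochrome c and DEVD-Rh110 substrate; timing: 30 min plus 50 min, RT; signal: Rh110 fluorescence intensity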
GSTO1 inh conf: GSTO1 inhibitor hit confirmation, counter-screen for RBBP9 inhibitor project, biochemical, fluorescence polarization, triplicate; shares compounds with GSTO1 inh; recombinant GSTO1, probe fluorescence polarization; inhibition, % at 5.96 µM; 54% of 2,400 active;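 active = inhibition above the primary screen's cutoff, its mean inhibition plus 3 SD, cut at about 35% in these data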;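 note: loss of polarization as inhibitors block binding of rhodamine sulfonate ester activity probe; 0% = GSTO1 with DMSO and 100% = wells lacking GSTO1 enzyme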
GSTO1 recomb ABPP: inhibitors of purified human GSTO1, late-stage follow-up, biochemical, gel ABPP, SE-Rh probe, percent inhibition | shares compounds with GSTO1 inh | recombinant GSTO1, gel ABPP SE-Rh probe fluorescence | inhibition, % at 1 µM | 30% of 130 active | AID 463110, 2010;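 active = inhibition of the enzyme GSTO1 above about 75%, limit read from the data; inactive = inhibition below that limit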
ZTA inh confirm: EBV Zta binding to ZRE DNA, inhibitors, confirmation, biochemical, fluorescence polarization, triplicate | shares compounds with ZTA DNA inh | inhibition, % at 11.1 µM | AID 2361, 2010 | 30% of 320 active;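 active = mean inhibition across triplicate runs above the hit threshold derived for the original primary screen, cut at about 33% in these data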;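 note: 0% = Zta with DMSO and 100% = wells lacking Zta protein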
EBNA1 counter: EBNA-1 DNA-binding inhibition, counter-screen for ZTA inhibitor project, biochemical, fluorescence polarization. shares compounds with ZTA DNA inh. inhibition, % at 14.8 µM. 320 tested, under 10 active; call rule not given here
Numbers without * were called inactive; x = not tested or not shown; + = active, no number.

SMILES	EBNA-1 inh	procasp7 counter	GSTO1 inh	ZTA DNA inh	proCasp3 act	Apaf1 inhib	GSTO1 inh conf	others
CCCCNC(=O)c1cc2c(=O)n3cccc(C)c3nc2s1	5.7	8.4	-5.8	10.8	3.2	1.6	x
Cc1ccccc1Nc1nnc(SCC(=O)c2c(N)n(C)c(=O)n(C)c2=O)s1	-8.8	6.0	-0.2	-7.7	3.3	4.5	x
COc1ccc(CCNc2oc(COc3ccccc3)nc2C#N)cc1	15.0	10.3	-2.8	3.7	-2.1	8.9	x
Cc1ccnc(NC(=O)c2cnc(Cl)c(Cl)c2)c1	4.0	-0.8	6.7	2.7	-7.4	2.1	x
O=c1oc2ccccc2c2oc3cc(O)c(O)cc3c12	7.9	-4.2	48.9*	11.7	-16.4	-8.3	13.7
O=C(COC(=O)c1ccc([N+](=O)[O-])s1)NCc1ccc(F)cc1	2.6	-4.0	42.8*	2.4	-3.0	34.1	16.3
Cc1ccc(S(=O)(=O)NC2=C(N3CCN(Cc4ccccc4)CC3)C(=O)c3ccccc3C2=O)cc1	12.7	0.1	6.0	16.5	-6.2	3.1	x
CC1Oc2ccccc2N(CC(=O)NCCCN2CCOCC2)C1=O (configuration not stated)	10.9	4.1	-4.1	6.6	5.9	-3.3	x
CCOc1ccc(NC(=S)Nc2ccc3nsnc3c2)cc1	3.7	-27.8	87.0*	66.9*	-19.8	-13.7	81.2*	ZTA inh confirm=0.7;EBNA1 counter=0.8
COc1ccc2c(c1)c1nc3n(c(=O)c1n2CC(=O)Nc1cc(C)[nH]n1)CCS3	10.9	3.4	91.9*	8.4	-0.8	-13.8	4.1
O=C(COC(=O)c1ccc([N+](=O)[O-])s1)NC(=O)NCc1ccccc1	-18.9	-12.2	50.6*	2.0	13.7	33.0	16.8
CC1(C)Cc2ccccc2C(Nn2cnnc2)=N1	2.9	5.6	7.3	-26.7	2.8	3.9	x
CCOc1ccc(C(=O)N/N=C/c2ccc(-c3ccc(S(=O)(=O)Nc4ncccn4)cc3)o2)cc1	5.1	-11.6	-18.2	6.6	5.0	17.4	x
Oc1ccc(/C=N/Nc2ccc(Cl)nn2)cc1O	-17.3	-5.5	59.7*	-7.6	-3.1	1.3	13.7
Cc1ccccc1C(=O)N1CCC(C(=O)Nc2nccs2)CC1	-9.7	9.9	-8.4	-2.5	1.0	-10.4	x
CCOc1ccc(C2C(C(=O)/C=C/c3ccco3)=C(O)C(=O)N2CCN2CCOCC2)cc1OC (configuration not stated)	3.1	-7.2	38.4*	3.9	-8.8	8.1	6.4
Cc1c(C(=O)O)cccc1-c1ccc(/C=C2/NC(=O)N(c3ccccc3)C2=O)o1	4.8	-4.5	6.4	-15.2	-12.9	8.2	x
Oc1cccc(/C=N/NC(=S)Nc2cccnc2)c1O	-6.6	-13.4	79.0*	5.7	-21.2	x	27.5
Cc1ccc2nc(-c3ccc(O)c(O)c3)cn2c1	13.9	-23.3	58.3*	3.3	-12.4	2.6	11.0
COc1cccc(NC(=O)C2CCN(S(=O)(=O)c3ccc4c(c3)CC(C)N4C(C)=O)CC2)c1 (configuration not stated)	1.1	-2.0	4.3	-17.1	-3.6	1.8	x
Cc1ccc(NC(=O)CC2CCCC2)c(Br)c1	3.5	6.5	2.7	-1.6	4.6	1.5	x
CC(C)CN(C(=O)COC(=O)c1ccc2ccccc2n1)C1CCS(=O)(=O)C1 (configuration not stated)	-8.6	3.7	-2.5	1.4	-8.3	15.6	x
Cc1cc(O)c(Oc2cc(C)cc(O)c2O)c(O)c1	-2.5	-22.5	56.2*	2.2	-20.0	-6.9	18.2
CCN(Cc1ccccc1)S(=O)(=O)c1cn(C)cn1	-5.6	6.3	17.0	3.1	10.9	-1.3	x
Cn1nc(-c2ccc(Cl)cc2)nc2c(=O)n(C)c(=O)nc1-2	-20.6	-3.3	90.5*	48.9*	1.1	99.0*	91.7*	ZTA inh confirm=82.1*;EBNA1 counter=-3.6
SMILES	EBNA-1 inh	procasp7 counter	GSTO1 inh	ZTA DNA inh	proCasp3 act	Apaf1 inhib	GSTO1 inh conf	others
CC(C)CC1Nc2ccc(C(=O)NCCCN3CCOCC3)cc2NC1=O (configuration not stated)	-5.7	7.2	3.1	11.0	-3.0	-1.6	x
CC1COc2ccccc2N1S(=O)(=O)c1cc(Cl)ccc1Cl (configuration not stated)	8.9	3.5	5.8	6.2	6.0	11.0	x
COc1ccc(CN(CCC(c2ccccc2)c2ccc(OC(C)C)cc2)C(=O)CCl)cc1OC (configuration not stated)	4.6	1.7	78.3*	-0.6	4.6	34.1	90.1*	GSTO1 recomb ABPP=90.0*
O=C(CCl)Nc1cccc(S(=O)(=O)NC2=NCCC2)c1	7.7	-11.6	98.5*	9.4	-5.2	-9.4	98.7*
COC/C=C/C1=CC2=CC(=O)C(C)(OC(=O)c3cnc4ccccc4n3)C(=O)C2=CN1CCc1c[nH]c2ccccc12 (configuration not stated)	-8.3	-12.5	45.4*	-1.6	-1.0	23.0	5.7
CN(C)c1ccc(N/C=C/C(=O)c2ccco2)cc1	15.4	-8.9	60.9*	91.1*	4.8	4.6	7.3	ZTA inh confirm=-0.3;EBNA1 counter=-3.8
CCOc1ccccc1NC1c2ccccc2C(=O)N1c1ccc(C)cn1 (configuration not stated)	0.8	-4.0	-4.6	4.6	-7.4	14.1	x
O=c1[nH]c(Nc2ccccc2)cc2cc(Br)ccc12	-6.2	-8.0	58.4*	40.8*	6.0	97.9*	18.8	ZTA inh confirm=2.2;EBNA1 counter=-5.0
ClCc1csc(-c2ccc(Cl)cc2)n1	4.6	2.3	90.8*	2.0	-6.5	4.7	101.1*	GSTO1 recomb ABPP=62.0
O=S(=O)(c1ccc(OCC2CO2)cc1)c1ccc(OCC2CO2)cc1 (configuration not stated)	-5.4	-0.2	91.6*	5.0	7.5	-4.8	89.7*	GSTO1 recomb ABPP=31.0
O=C1c2ccccc2C(=O)C12OC2c1ccc(Cl)cc1 (configuration not stated)	-1.1	-8.8	44.7*	0.7	1.4	27.2	14.6
CCN(CC)c1ccc2c(-c3ccc(S(=O)(=O)O)cc3S(=O)(=O)[O-])c3ccc(=[N+](CC)CC)cc-3oc2c1	200.0*	-7.9	197.6*	+	-8.0	-5.2	+
Cc1cc(C)c(S(=O)(=O)NCc2cn3ccccc3n2)c(C)c1	7.9	-9.2	38.9*	3.3	3.1	-6.2	8.3
